The source of these data is ChEMBL document CHEMBL4007452, “Discovery of an Orally Selective Inhibitor of Signal Transducer and Activator of Transcription 3 Using Advanced Multiple Ligand Simultaneous Docking” (J Med Chem, 2017).

Active and inactive are the calls of the source. The rule behind the calls is not given here.

The target of series [1] is Epidermal growth factor receptor (Homo sapiens) (UniProt P00533). In words: Inhibition of EGFR in human MDA-MB-231 cells assessed as reduction in p-Akt level at 2.5 to 5 uM after 12 hrs by immunoblot analysis. Format: cell-based. The method in brief: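 MDA-MB-231 cells at 60–80% confluence were treated 12 h with 10% FBS at 2.5-10 µM or 2.5-5 µM, against a DMSO control. Whole-cell lysates were immunoblotted, with bands quantified as percent of control.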

Series [2] has as its system Mus musculus. In words: Toxicity in BALB/c nude mouse xenografted with human MDA-MB-231 cells assessed as heart damage at 2.5 to 10 mg/kg, po qd administered for 32 days by H&E staining based light microscopy. The format is organism-based. Particulars: in vivo, 768 h. The method in brief: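 6-week-old female athymic SPF BALB/c nude mice received 5 x 10^6 MDA-MB-231 cells s.c. in the flank. Oral treatment began once tumors reached about 100 mm3, with 8 mice per group and a saline vehicle control. […] Treatment lasted 32 days. Heart, liver, spleen, lung and kidney were fixed 48 h in 10% neutral-buffered formaldehyde, paraffin-embedded, cut at 5 µm, H&E-stained and examined by light microscopy.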

For series [3], the target named is T1, Signal transducer and activator of transcription 1-alpha/beta (Homo sapiens) (UniProt P42224).
T1 sequence (whole entry): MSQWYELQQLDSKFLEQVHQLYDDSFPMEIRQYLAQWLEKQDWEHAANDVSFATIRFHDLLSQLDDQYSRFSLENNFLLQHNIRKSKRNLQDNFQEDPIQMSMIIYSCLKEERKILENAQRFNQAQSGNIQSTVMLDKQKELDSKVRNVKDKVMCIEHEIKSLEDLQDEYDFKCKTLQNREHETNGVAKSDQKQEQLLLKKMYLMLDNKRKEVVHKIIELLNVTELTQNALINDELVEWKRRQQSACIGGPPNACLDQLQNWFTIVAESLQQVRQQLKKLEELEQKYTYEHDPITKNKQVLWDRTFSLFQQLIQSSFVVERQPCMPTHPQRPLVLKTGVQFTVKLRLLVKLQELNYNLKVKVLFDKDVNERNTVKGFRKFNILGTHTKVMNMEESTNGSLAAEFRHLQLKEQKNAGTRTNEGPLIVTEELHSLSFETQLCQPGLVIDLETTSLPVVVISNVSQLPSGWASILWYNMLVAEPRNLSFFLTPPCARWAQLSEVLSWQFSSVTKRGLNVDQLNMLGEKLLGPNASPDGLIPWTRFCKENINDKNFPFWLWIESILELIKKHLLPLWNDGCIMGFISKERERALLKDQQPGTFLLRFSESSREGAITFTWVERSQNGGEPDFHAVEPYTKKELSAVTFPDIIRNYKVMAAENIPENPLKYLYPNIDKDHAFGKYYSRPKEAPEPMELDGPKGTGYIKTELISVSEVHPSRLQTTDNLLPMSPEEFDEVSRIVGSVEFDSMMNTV
The series is described as follows: Inhibition of STAT1 dimerization in human MDA-MB-231 cells assessed as inhibition of STAT1-STAT1 DNA binding activity at 5 uM after 24 hrs by EMSA. Format: cell-based. In short, it runs like this:
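MDA-MB-231 cells were treated at 5 µM for 0-24 h before nuclear extract preparation. Extracts were incubated with biotin-labeled probe for 30 min at room temperature, then analysed by EMSA.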

The target in series [4] is T1, Signal transducer and activator of transcription 1-alpha/beta (Homo sapiens). The series is described as follows: Binding affinity to STAT1 (unknown origin) after 30 mins by fluorescence polarization assay. The method in brief: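 A competitive fluorescence polarization assay measured displacement of fluorescent phosphopeptide from the SH2 domain of purchased STAT1 or STAT5 protein, using the corresponding peptides.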

Series [5] deals with T2, Signal transducer and activator of transcription 3 (Homo sapiens, UniProt P40763). Particulars: 5 to 10 uM.
In series [6] the target is T2, Signal transducer and activator of transcription 3. As to conditions: 5 uM.
Series [7] concerns MDA-MB-231. In words: Antiproliferative activity against human MDA-MB-231 cells after 24 hrs by MTT assay. The format is functional, cell-based. As to conditions: MDA-MB-231, 24 h. In short, it runs like this: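 Cells were seeded at 3000 per well and incubated 24 h at 37 °C. Compounds were added in triplicate with 10% FBS: 0.1-10 or 0.1-20 µM for cancer lines, 3.125-400 µM for MCF-10A. Viability was read by MTT absorbance at 595 nm, with IC50 fitted from the curves. DMSO stocks were 20 mM.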

For series [8], the target named is T1, Signal transducer and activator of transcription 1-alpha/beta (Homo sapiens). In words: Inhibition of STAT1 in human MDA-MB-231 cells assessed as reduction in IFN-gamma-induced STAT1-STAT1 DNA binding activity at 2.5 to 10 uM preincubated for 2 hrs followed by IFN-gamma stimulation measured after 30 mins by EMSA. Format: cell-based. In short, it runs like this: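 Serum-starved MDA-MB-231 cells were preincubated with compound, stimulated with IFN-γ 50 ng/mL, and then nuclear extracts were taken for EMSA with biotin-labeled probe.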

The nature of series [9]: AUC (0 to infinity) in Sprague-Dawley rat plasma at 1 mg/kg, iv measured after 24 hrs by UPLC analysis. Format: ADME, organism-based. Details: dose 1 mg/kg, time infinity, route intravenous. In short, it runs like this:
(§1)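 Rat plasma sampled from 2 min to 24 h after a single i.v. (1 mg/kg) or p.o. (10 mg/kg) dose. Parameters were derived from the concentration-time profiles. The bioanalytical method was validated to FDA guidelines for selectivity, linearity, LLOQ, accuracy, precision, recovery, matrix effect and stability.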

For series [10], the system named is MDA-MB-231. The series is described as follows: Anticancer activity against human MDA-MB-231 cells xenografted in BALB/c nude mouse assessed as reduction in tumor volume at 5 mg/kg, po qd administered for 32 days. Format: functional. Also noted: scale not given: the % may be the effect or the level left. As to conditions: in the assay text read “tumor weight” for “tumor volume”.

Series [11] can be described thus: Cmax in Sprague-Dawley rat plasma at 1 mg/kg, iv measured after 24 hrs by UPLC analysis. The format is ADME, organism-based. Also noted: dose 1 mg/kg, route intravenous. The method in brief: as §1
Series [12] is described as follows: Initial plasma concentration in Sprague-Dawley rat at 1 mg/kg, iv measured after 24 hrs by UPLC analysis. The format is ADME, organism-based. The method in brief:
as §1

A short description of series [13]: AUC (0 to t) in Sprague-Dawley rat plasma at 1 mg/kg, iv measured after 24 hrs by UPLC analysis. The format is ADME, organism-based. Details: dose 1 mg/kg, time < 24 hr, route intravenous. The method in brief:
as §1

A further series has as its system Rattus norvegicus. In words: AUMC (0 to infinity) in Sprague-Dawley rat plasma at 10 mg/kg, po measured after 24 hrs by UPLC analysis. Format: ADME, organism-based. As to conditions: in vivo. The method in brief:
as §1

Series [14] relates to Mus musculus. The series is described as follows: Effect on total STAT3 level in BALB/c nude mouse xenografted with human MDA-MB-231 at 2.5 to 10 mg/kg, po qd administered for 32 days by Western blot analysis. The format is ADME, organism-based. As to conditions: in vivo, 768 h. In short, it runs like this: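 Whole-cell lysates from MDA-MB-231 xenograft tumors of mice dosed orally at 2.5, 5 or 10 mg/kg were immunoblotted for P-STAT3(Y705), T-STAT3 and GAPDH.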

Series [15] has as its target T2, Signal transducer and activator of transcription 3. Particulars: 2.5 to 5 uM.

T2 sequence (P40763 whole entry): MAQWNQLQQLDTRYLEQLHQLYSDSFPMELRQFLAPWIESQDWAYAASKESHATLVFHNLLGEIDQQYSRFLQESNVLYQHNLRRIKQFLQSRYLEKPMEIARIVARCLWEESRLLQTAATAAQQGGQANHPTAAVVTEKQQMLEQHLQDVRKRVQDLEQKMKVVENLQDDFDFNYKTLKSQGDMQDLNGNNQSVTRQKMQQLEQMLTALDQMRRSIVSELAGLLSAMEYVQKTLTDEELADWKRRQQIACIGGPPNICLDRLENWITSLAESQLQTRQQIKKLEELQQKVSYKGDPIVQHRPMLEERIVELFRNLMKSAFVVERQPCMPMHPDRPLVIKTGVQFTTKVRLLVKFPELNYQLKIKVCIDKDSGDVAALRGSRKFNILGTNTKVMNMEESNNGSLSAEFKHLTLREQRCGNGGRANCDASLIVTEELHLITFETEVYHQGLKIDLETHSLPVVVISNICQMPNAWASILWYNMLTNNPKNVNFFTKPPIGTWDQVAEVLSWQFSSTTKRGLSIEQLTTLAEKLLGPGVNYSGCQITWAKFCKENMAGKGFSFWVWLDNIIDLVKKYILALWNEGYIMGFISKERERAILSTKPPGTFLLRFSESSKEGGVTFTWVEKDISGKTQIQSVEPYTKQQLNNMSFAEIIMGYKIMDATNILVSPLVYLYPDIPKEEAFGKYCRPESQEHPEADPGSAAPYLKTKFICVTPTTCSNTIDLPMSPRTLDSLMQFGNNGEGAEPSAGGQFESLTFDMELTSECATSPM
Epidermal growth factor receptor (Homo sapiens), sequence (P00533 whole entry): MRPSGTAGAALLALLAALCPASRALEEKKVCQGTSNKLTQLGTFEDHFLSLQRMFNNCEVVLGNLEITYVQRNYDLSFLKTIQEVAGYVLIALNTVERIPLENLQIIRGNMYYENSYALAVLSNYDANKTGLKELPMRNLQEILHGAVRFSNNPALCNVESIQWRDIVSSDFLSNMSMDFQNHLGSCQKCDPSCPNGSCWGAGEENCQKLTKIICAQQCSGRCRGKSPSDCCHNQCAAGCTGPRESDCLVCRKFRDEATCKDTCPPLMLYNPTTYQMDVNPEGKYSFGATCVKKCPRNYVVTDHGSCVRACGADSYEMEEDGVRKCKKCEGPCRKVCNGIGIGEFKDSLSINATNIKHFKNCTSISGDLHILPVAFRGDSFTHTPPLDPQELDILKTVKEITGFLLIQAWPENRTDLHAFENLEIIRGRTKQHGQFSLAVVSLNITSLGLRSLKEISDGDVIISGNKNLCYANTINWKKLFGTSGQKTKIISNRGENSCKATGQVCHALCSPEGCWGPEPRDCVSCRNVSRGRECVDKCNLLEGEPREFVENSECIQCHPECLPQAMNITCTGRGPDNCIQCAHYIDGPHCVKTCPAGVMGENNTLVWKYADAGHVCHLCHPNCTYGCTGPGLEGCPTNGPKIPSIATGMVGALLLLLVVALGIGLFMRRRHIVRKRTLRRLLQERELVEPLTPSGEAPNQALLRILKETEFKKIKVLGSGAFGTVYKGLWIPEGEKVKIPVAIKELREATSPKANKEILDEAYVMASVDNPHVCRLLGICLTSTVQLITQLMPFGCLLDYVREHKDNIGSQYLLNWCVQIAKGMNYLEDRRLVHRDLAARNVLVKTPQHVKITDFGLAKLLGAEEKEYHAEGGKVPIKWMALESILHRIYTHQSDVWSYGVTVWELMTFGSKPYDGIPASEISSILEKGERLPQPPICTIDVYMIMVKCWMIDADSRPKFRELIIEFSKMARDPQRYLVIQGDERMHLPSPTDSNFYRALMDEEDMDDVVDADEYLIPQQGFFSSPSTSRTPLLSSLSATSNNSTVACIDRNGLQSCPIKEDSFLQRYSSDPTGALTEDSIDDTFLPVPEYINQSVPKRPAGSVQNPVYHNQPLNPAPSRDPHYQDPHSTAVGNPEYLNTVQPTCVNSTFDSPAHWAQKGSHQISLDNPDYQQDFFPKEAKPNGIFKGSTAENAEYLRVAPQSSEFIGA

In the case of `NS(=O)(=O)c1cccc2c1C(=O)C=C(Nc1ccccc1N1CCNCC1)C2=O`, the inhibition entry in [1] and in series [8] was “inactive” each time. In addition, the Activity result with Mus musculus [2] is “Non-Toxic”; with MDA-MB-231 [10] it was 60%; in the series with Mus musculus [14], “Non-Toxic”. In addition, the inhibition entry in series [3], in [5], in series [6] and in series [15] was “Active” each time. Also, in series [4], the result was inactive. The compound also displayed an IC50 in the series on MDA-MB-231 [7] of 0.7 µM. In [9], this compound displayed an AUC(0-inf) of 199 ng·h/mL. The Cmax in series [11] was determined as 359 ng/mL. The compound also had a C0 at 24 h in series [12] of 382 ng/mL. In series [13], this compound yielded an exposure AUC(0-t) at 24 h of 189 ng·h/mL. The AUMC with Rattus norvegicus came out at 2002.1 hr2.ng/ml.
